Measured values published in ChEMBL document CHEMBL1938329, “The discovery of potent, selective, and orally active pyrazoloquinolines as PDE10A inhibitors for the treatment of Schizophrenia” (Bioorg Med Chem Lett, 2012).
The source made the active and inactive calls. The calls are words filed in the database; no cut-off is given here.

How the values were obtained:
[1] = biological target: 5-hydroxytryptamine receptor 7 (Homo sapiens) (UniProt P34969); assay: Inhibition of 5HT7 at 10 uM
[2] = biological target: Casein kinase I isoform delta (Homo sapiens, UniProt P48730); assay: Inhibition of CK1delta
Chain of Casein kinase I isoform delta (P48730 whole entry, canonical isoform): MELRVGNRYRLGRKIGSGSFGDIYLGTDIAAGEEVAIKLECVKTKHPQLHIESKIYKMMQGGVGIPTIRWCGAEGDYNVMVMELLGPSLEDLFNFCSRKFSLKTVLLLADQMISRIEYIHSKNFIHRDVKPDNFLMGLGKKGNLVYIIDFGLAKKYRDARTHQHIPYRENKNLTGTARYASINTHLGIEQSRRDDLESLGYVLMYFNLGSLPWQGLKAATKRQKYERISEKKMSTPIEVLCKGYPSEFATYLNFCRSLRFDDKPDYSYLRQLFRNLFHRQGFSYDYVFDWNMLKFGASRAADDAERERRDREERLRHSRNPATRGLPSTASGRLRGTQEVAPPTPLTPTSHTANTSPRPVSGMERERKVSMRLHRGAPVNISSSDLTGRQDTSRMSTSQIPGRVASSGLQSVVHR

[3] = Drug uptake in rat brain at 10 mg/kg, po after 6 hrs; format: ADME, organism-based; design: dose 10 mg/kg, route oral; conditions: read-out: Drug uptake
Summary of the method: (§1)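 Rat cassette-accelerated rapid screen, 10 mg/kg oral. Plasma exposure measured over 0–6 h. Brain drug concentration taken at 6 h. Brain/plasma ratio is brain over plasma drug concentration at 6 h.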

Phosphodiesterase 4 = Phosphodiesterase 4 (Homo sapiens, UniProt P27815+Q08499+Q07343+Q08493); assay: Inhibition of recombinant human PDE4 using [3H]cAMP as substrate by scintillation proximity assay; format: protein assay
Summary of the method: (§2)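 Scintillation proximity assay with [³H]cAMP as substrate, measuring hydrolysis of cAMP to AMP by recombinant human PDEs 1–11. Ki values are means of at least two experiments.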

[4] = biological target: T1, 5-hydroxytryptamine receptor 3A (Homo sapiens) (UniProt P46098); assay: Inhibition of 5HT3 at 10 uM
T1 sequence (whole entry): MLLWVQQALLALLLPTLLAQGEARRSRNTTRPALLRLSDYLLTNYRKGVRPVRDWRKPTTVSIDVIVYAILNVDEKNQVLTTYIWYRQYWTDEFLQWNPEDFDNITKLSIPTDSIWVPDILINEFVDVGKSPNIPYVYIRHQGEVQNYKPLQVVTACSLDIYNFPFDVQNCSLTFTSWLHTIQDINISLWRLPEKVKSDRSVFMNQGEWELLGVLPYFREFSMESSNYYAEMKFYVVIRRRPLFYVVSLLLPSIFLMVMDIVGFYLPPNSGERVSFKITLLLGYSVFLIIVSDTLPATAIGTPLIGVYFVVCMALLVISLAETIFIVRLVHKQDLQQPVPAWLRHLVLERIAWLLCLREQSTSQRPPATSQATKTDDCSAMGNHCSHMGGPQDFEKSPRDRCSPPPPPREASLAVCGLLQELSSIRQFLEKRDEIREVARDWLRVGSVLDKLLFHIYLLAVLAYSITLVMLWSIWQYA

Phosphodiesterase 3 = Phosphodiesterase 3 (Homo sapiens, UniProt Q14432+Q13370); assay: Inhibition of recombinant human PDE3 using [3H]cAMP as substrate by scintillation proximity assay; format: protein assay; summary of the method: as §2
Phosphodiesterase 6 = assay: Inhibition of recombinant human PDE6 using [3H]cAMP as substrate by scintillation proximity assay; format: protein assay; summary of the method: as §2
[5] = Plasma protein binding in rat; format: ADME, cell-free; conditions: read-out: PPB (converted)
[6] = biological target: cGMP-specific 3',5'-cyclic phosphodiesterase (Homo sapiens, UniProt O76074); assay: Inhibition of recombinant human PDE5A using [3H]cAMP as substrate by scintillation proximity assay; summary of the method: as §2
[7] = biological target: High affinity cGMP-specific 3',5'-cyclic phosphodiesterase 9A (Homo sapiens, UniProt O76083); assay: Inhibition of recombinant human PDE9 using [3H]cAMP as substrate by scintillation proximity assay; summary of the method: as §2
Chain of High affinity cGMP-specific 3',5'-cyclic phosphodiesterase 9A (O76083 whole entry): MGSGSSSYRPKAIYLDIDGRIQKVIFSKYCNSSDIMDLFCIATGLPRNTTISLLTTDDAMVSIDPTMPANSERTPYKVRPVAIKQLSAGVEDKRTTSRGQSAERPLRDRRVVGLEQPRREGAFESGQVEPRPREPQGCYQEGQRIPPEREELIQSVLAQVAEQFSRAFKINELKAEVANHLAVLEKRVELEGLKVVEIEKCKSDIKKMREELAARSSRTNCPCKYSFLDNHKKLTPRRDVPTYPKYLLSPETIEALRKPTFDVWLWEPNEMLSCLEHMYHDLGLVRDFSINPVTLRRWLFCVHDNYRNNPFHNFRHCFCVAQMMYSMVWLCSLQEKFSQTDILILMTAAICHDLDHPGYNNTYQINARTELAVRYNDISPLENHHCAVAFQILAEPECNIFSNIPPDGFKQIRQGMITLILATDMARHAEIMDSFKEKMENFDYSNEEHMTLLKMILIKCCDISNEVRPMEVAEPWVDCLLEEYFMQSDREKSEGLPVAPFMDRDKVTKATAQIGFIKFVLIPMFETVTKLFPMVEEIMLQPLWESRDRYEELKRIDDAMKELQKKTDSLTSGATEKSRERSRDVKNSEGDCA

Phosphodiesterase 1 = Phosphodiesterase 1 (Homo sapiens, UniProt P54750+Q01064+Q14123); assay: Inhibition of recombinant human PDE1 using [3H]cAMP as substrate by scintillation proximity assay; format: protein assay; summary of the method: as §2
[8] = biological target: cGMP-dependent 3',5'-cyclic phosphodiesterase (Homo sapiens, UniProt O00408); assay: Inhibition of recombinant human PDE2 using [3H]cAMP as substrate by scintillation proximity assay; summary of the method: as §2
Chain of cGMP-dependent 3',5'-cyclic phosphodiesterase (O00408 whole entry): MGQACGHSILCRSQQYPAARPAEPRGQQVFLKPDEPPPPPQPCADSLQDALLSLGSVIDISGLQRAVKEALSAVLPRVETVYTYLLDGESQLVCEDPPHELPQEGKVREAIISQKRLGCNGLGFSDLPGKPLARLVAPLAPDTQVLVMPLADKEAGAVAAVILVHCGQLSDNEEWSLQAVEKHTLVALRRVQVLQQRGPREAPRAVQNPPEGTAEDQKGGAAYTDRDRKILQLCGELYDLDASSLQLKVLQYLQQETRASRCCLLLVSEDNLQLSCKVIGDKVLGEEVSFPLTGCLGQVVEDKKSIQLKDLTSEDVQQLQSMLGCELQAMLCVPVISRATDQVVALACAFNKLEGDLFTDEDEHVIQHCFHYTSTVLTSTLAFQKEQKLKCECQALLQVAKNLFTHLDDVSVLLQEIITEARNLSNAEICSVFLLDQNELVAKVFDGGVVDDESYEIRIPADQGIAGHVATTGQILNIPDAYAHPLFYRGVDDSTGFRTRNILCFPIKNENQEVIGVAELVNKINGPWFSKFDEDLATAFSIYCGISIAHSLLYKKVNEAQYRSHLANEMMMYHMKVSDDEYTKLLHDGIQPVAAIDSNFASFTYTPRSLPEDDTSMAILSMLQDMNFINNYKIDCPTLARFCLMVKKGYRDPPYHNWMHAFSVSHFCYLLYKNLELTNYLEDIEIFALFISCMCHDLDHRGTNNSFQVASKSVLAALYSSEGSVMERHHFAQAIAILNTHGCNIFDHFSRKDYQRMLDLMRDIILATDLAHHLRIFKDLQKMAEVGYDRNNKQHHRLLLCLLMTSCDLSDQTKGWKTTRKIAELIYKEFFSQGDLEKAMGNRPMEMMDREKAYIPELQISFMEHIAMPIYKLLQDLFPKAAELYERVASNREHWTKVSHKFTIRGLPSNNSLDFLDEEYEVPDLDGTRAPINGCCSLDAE

Phosphodiesterase 7 = Phosphodiesterase 7 (Homo sapiens, UniProt Q13946+Q9NP56); assay: Inhibition of recombinant human PDE7 using [3H]cAMP as substrate by scintillation proximity assay; format: protein assay; summary of the method: as §2
[9] = Ratio of drug level in brain to plasma in rat at 10 mg/kg, po at 6 hrs; format: ADME, organism-based; design: dose 10 mg/kg, route oral; conditions: read-out: BPR; summary of the method: as §1
[10] = biological target: Dual 3',5'-cyclic-AMP and -GMP phosphodiesterase 11A (Homo sapiens, UniProt Q9HCR9); assay: Inhibition of recombinant human PDE11 using [3H]cAMP as substrate by scintillation proximity assay; summary of the method: as §2
Chain of Dual 3',5'-cyclic-AMP and -GMP phosphodiesterase 11A (Q9HCR9 whole entry): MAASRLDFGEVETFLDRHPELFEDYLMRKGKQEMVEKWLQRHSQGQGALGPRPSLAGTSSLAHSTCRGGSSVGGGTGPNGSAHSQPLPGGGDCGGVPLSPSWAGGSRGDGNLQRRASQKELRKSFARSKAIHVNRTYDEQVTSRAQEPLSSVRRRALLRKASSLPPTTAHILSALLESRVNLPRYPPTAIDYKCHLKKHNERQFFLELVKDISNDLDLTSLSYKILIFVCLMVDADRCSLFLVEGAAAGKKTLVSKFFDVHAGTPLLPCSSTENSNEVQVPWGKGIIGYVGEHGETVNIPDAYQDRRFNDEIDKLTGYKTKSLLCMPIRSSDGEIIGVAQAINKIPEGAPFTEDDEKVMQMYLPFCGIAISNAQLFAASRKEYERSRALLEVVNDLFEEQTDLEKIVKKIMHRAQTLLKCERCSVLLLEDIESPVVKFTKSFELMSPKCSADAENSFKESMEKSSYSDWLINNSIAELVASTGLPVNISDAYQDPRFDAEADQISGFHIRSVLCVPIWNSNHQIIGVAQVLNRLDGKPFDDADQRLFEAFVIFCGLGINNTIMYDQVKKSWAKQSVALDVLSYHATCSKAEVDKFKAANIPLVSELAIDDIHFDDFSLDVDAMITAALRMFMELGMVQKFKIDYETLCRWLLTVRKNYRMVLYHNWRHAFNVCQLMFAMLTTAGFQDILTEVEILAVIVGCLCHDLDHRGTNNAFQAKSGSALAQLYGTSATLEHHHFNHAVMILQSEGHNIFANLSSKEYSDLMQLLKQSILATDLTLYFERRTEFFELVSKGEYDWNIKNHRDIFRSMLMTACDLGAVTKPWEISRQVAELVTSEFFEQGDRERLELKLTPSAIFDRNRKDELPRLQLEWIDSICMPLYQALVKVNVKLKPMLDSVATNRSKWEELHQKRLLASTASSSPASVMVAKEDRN

Phosphodiesterase 8 = Phosphodiesterase 8 (Homo sapiens, UniProt O95263+O60658); assay: Inhibition of recombinant human PDE8 using [3H]cAMP as substrate by scintillation proximity assay; format: protein assay; summary of the method: as §2
[11] = AUC (0 to 6 hrs) in rat at 10 mg/kg, po; format: ADME, organism-based; design: time < 6 hr, dose 10 mg/kg, route oral; conditions: plasma; summary of the method: as §1
[12] = biological target: 5-hydroxytryptamine receptor 1B (Homo sapiens) (UniProt P28222); assay: Inhibition of 5HT1b at 10 uM
Chain of 5-hydroxytryptamine receptor 1B (Homo sapiens) (P28222 whole entry): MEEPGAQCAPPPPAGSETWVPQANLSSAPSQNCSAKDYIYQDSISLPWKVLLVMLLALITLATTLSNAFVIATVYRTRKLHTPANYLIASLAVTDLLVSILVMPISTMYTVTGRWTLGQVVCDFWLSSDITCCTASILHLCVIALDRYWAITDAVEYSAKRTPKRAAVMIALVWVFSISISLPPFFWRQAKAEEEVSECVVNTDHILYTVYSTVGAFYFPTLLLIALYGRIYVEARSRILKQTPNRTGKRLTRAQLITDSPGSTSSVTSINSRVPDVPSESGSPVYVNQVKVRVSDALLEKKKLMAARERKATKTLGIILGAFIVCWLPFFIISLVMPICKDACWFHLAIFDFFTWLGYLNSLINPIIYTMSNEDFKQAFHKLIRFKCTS

[13] = Drug uptake in CD rat brain at 30 mg/kg, po after 1 hr; format: ADME, organism-based; design: dose 30 mg/kg, route oral; conditions: read-out: Drug uptake
[14] = biological target: cAMP and cAMP-inhibited cGMP 3',5'-cyclic phosphodiesterase 10A (Homo sapiens, UniProt Q9Y233); assay: Inhibition of recombinant human PDE10A using [3H]cAMP as substrate by scintillation proximity assay; summary of the method: as §2
Chain of cAMP and cAMP-inhibited cGMP 3',5'-cyclic phosphodiesterase 10A (Q9Y233 whole entry): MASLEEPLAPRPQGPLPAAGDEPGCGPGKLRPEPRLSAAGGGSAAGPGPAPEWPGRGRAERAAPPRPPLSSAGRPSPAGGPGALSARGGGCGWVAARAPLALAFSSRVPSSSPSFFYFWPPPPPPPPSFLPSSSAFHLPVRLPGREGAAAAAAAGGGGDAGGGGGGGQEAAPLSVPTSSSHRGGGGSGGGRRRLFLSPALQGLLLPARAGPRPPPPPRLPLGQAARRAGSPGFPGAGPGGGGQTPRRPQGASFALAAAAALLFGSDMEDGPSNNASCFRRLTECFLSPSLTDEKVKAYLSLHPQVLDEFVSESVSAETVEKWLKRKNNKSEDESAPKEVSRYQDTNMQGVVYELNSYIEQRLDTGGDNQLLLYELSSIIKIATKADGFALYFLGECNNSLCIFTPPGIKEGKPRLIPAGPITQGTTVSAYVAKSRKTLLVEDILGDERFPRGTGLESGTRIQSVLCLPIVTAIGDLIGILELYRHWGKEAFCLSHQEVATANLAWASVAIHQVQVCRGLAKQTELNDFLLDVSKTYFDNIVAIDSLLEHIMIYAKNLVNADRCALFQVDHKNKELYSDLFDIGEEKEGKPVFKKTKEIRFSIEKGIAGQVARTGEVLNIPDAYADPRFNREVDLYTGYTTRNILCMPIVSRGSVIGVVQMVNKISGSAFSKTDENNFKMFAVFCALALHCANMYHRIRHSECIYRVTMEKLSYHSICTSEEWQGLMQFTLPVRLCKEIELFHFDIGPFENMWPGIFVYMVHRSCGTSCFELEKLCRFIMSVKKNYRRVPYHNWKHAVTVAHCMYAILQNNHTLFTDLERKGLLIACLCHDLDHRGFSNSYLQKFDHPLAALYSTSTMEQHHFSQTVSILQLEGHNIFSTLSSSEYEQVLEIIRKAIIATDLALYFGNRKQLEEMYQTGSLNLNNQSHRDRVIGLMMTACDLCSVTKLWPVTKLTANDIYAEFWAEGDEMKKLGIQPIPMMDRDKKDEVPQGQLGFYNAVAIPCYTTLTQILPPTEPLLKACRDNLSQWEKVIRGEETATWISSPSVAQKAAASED

Rattus norvegicus [15] = assay: Antipsychotic activity in CD rat assessed as inhibition of MK-801-induced hyperactivity at 30 mg/kg, po relative to control; format: functional, organism-based; design: dose 30 mg/kg
Summary of the method: (§3)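 Male CD rats habituated to locomotor activity chambers 24 h before testing. On test day, MK-801 (0.3 mg/kg, sc) co-administered with PDE10 inhibitor (po), then rats placed in apparatus. Inhibition expressed as percent of activity in inhibitor + MK-801 group relative to vehicle + MK-801 group.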

[16] = biological target: T2, Phosphodiesterase 6 (Homo sapiens) (UniProt Q13956+P18545+P35913+O43924+P16499+P51160); assay: Inhibition of recombinant human PDE6 using [3H]cAMP as substrate at 1 uM by scintillation proximity assay; format: protein assay
Rattus norvegicus [17] = assay: Antipsychotic activity in CD rat assessed as inhibition of MK-801-induced hyperactivity at 10 mg/kg, po relative to control; format: functional, organism-based; design: dose 10 mg/kg; summary of the method: as §3
Homo sapiens [18] = species: Homo sapiens; assay: Selectivity ratio of Ki for recombinant human PDE9 to Ki for recombinant human PDE10A
Summary of the method: (§4)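 Recombinant human PDE enzymes (PDE1–11) were tested in a scintillation proximity assay with [³H]cAMP as substrate, measuring hydrolysis of cAMP to AMP. Ki values are means of at least two experiments. The ratio is the Ki for each off-target PDE divided by the PDE10A Ki.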

Homo sapiens [19] = species: Homo sapiens; assay: Selectivity ratio of Ki for recombinant human PDE8 to Ki for recombinant human PDE10A; summary of the method: as §4
Homo sapiens [20] = species: Homo sapiens; assay: Selectivity ratio of Ki for recombinant human PDE7 to Ki for recombinant human PDE10A; summary of the method: as §4
Homo sapiens [21] = species: Homo sapiens; assay: Selectivity ratio of Ki for recombinant human PDE3 to Ki for recombinant human PDE10A; summary of the method: as §4
Homo sapiens [22] = species: Homo sapiens; assay: Selectivity ratio of Ki for recombinant human PDE5A to Ki for recombinant human PDE10A; summary of the method: as §4
Homo sapiens [23] = species: Homo sapiens; assay: Selectivity ratio of Ki for recombinant human PDE2 to Ki for recombinant human PDE10A; summary of the method: as §4
Homo sapiens [24] = species: Homo sapiens; assay: Selectivity ratio of Ki for recombinant human PDE1 to Ki for recombinant human PDE10A; summary of the method: as §4
Homo sapiens [25] = species: Homo sapiens; assay: Selectivity ratio of Ki for recombinant human PDE6 to Ki for recombinant human PDE10A; summary of the method: as §4
Homo sapiens [26] = species: Homo sapiens; assay: Selectivity ratio of Ki for recombinant human PDE11 to Ki for recombinant human PDE10A; summary of the method: as §4
Homo sapiens [27] = species: Homo sapiens; assay: Selectivity ratio of Ki for recombinant human PDE4 to Ki for recombinant human PDE10A; summary of the method: as §4
[28] = biological target: T2, Phosphodiesterase 6 (Homo sapiens); assay: Inhibition of recombinant human PDE6 using [3H]cAMP as substrate at 3.6 uM by scintillation proximity assay; format: protein assay
[29] = Clearance in cebus monkey hepatocytes assessed per million of cells; format: ADME, cell-based, Hepatocyte; conditions: cebus capucinus, read-out: CLH
[30] = Clearance in dog hepatocytes assessed per million of cells; format: ADME, cell-based, Canis lupus familiaris, Hepatocyte; conditions: read-out: CLH
Rattus norvegicus [31] = species: Rattus norvegicus; assay: Sedative activity in rat assessed as hypolocomotion by spontaneous locomotor activity test; format: organism-based; conditions: in vivo
Summary of the method: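 Hypolocomotion assessed in rats by spontaneous locomotor activity test, run to distinguish reversal of MK-801-induced behaviour from compound-induced hypolocomotion; ED₅₀ derived.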

[32] = Clearance in human hepatocytes assessed per million of cells; format: ADME, cell-based, Hepatocyte; conditions: read-out: CLH
Rattus norvegicus [33] = assay: Antipsychotic activity in po dosed CD rat assessed as inhibition of MK-801 induced hyperactivity relative to control; format: functional; summary of the method: as §3
[34] = AUC in dog at 2 mg/kg, po; format: ADME, organism-based, Canis lupus familiaris; design: dose 2 mg/kg, route oral; conditions: plasma
[35] = Efflux ratio of permeability in human Caco2 cells; format: ADME, cell-based; conditions: Caco-2
[36] = Clearance in rat hepatocytes assessed per million of cells; format: ADME, cell-based, Hepatocyte; conditions: read-out: CLH

Chain of 5-hydroxytryptamine receptor 7 (Homo sapiens) (P34969 whole entry, canonical isoform): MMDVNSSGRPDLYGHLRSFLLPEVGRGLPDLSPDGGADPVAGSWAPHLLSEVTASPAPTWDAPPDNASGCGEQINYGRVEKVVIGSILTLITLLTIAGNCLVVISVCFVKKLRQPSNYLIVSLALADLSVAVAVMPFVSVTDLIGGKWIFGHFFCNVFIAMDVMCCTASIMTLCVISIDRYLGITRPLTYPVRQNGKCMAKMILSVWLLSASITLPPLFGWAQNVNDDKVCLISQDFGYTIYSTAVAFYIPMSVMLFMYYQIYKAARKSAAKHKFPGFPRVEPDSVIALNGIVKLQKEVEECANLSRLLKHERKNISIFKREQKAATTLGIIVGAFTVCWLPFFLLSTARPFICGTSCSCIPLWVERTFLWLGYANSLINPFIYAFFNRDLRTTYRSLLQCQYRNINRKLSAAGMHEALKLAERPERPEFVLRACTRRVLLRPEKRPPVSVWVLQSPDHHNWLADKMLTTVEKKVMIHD

| Structure (SMILES) | concentration at 6 h [3] [ng/g] | Ki (Phosphodiesterase 4) | Ki (Phosphodiesterase 3) | Ki (Phosphodiesterase 6) | fraction unbound [5] | Ki [6] [µM] | Ki [7] [µM] | Ki (Phosphodiesterase 1) | Ki [8] [µM] | Ki (Phosphodiesterase 7) | Kp at 6 h [9] | Ki [10] [µM] | Ki (Phosphodiesterase 8) | AUC(0-t) at 6 h [11] [µM·h] | Ki [14] [µM] | inhibition (Rattus norvegicus [15]) | other results |
| --- | --- | --- | --- | --- | --- | --- | --- | --- | --- | --- | --- | --- | --- | --- | --- | --- | --- |
| COc1cc(C)c2nc3[nH]nc(C)c3c(N3CCNCC3)c2c1 | 123 | >= 770 nM | >= 770 nM | >= 770 nM | 0.16 | > 100 | ≥ 0.77 | >= 770 nM | ≥ 0.77 | >= 770 nM | 1.2 | ≥ 0.77 | >= 770 nM | 3.3 | – | – | inhibition [1]: 54%; IC50 [2]: 0.32 µM; inhibition [4]: 54%; inhibition [12]: 54% |
| COc1cc(C)c2nc3[nH]nc(C)c3c(N3CCN(C(N)=O)[C@@H](C)C3)c2c1 | < 10 | – | – | – | – | – | – | – | – | – | – | – | – | 9.5 | 0.0033 | inactive | concentration at 1 h [13]: 27 ng/g |
| COc1cc(C)c2nc3[nH]nc(C)c3c(OC3CCOCC3)c2c1 | – | – | – | – | – | – | – | – | – | – | – | – | – | 10.6 | 0.0031 | Active | inhibition [16]: 30%; inhibition (Rattus norvegicus [17]): inactive |
| COc1cc(C)c2nc3[nH]nc(C)c3c(N3CCCOCC3)c2c1 | – | – | – | – | – | – | – | – | – | – | 0.3 | – | – | 11 | 0.0036 | Active | Ratio Ki (Homo sapiens [18]): > 1450; Ratio Ki (Homo sapiens [19]): > 1450; Ratio Ki (Homo sapiens [20]): > 1450; Ratio Ki (Homo sapiens [21]): > 1450; Ratio Ki (Homo sapiens [22]): > 1450; Ratio Ki (Homo sapiens [23]): > 1450; Ratio Ki (Homo sapiens [24]): > 1450; Ratio Ki (Homo sapiens [25]): > 1450; Ratio Ki (Homo sapiens [26]): > 1450; Ratio Ki (Homo sapiens [27]): > 1450 |
| COc1cc(C)c2nc3[nH]nc(C)c3c(NC3CCNCC3)c2c1 | – | – | – | – | – | – | – | – | – | – | – | – | – | – | 0.055 | – | inhibition [28]: 48% |
| COc1cc(C)c2nc3[nH]nc(C)c3c(NC3CCOCC3)c2c1 | 1100 | >= 4793 nM | >= 4793 nM | 0.278 µM | 0.07 | 17.3 | ≥ 4.79 | >= 4793 nM | ≥ 4.79 | >= 4793 nM | 0.7 | ≥ 4.79 | >= 4793 nM | 11.8 | 0.012 | – | hepatocyte CLint [29]: 54 µL/min/1e6 cells; hepatocyte CLint [30]: 0.8 µL/min/1e6 cells; ED50 (Rattus norvegicus [31]): 23 mg/kg; hepatocyte CLint [32]: 1.7 µL/min/1e6 cells; ED50 (Rattus norvegicus [33]): 4 mg/kg; AUC [34]: 12.5 µM·h; efflux ratio [35]: 0.7; hepatocyte CLint [36]: 2.9 µL/min/1e6 cells |
